Screens: PubChem, Johns Hopkins Ion Channel Center
An excerpt weighted towards active compounds, which were near 2.3% of everything screened.
TRPC6 inh: mouse TRPC6 channel inhibition; HEK293-TRPC6, membrane potential dye, ACh-evoked depolarization; hits give low values; B-score at 10 µM; 310,000 tested, 1.1% active; AID 2553;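 active = B-score under library mean minus 3 SD, initial fluorescence not abnormally high, positive integrated signal ratio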;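 note: B-score derived from integrated fluorescence ratio over the kinetic read; more negative B-score means stronger inhibition of depolarization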
Target sequence (Q61143 whole entry, looked up): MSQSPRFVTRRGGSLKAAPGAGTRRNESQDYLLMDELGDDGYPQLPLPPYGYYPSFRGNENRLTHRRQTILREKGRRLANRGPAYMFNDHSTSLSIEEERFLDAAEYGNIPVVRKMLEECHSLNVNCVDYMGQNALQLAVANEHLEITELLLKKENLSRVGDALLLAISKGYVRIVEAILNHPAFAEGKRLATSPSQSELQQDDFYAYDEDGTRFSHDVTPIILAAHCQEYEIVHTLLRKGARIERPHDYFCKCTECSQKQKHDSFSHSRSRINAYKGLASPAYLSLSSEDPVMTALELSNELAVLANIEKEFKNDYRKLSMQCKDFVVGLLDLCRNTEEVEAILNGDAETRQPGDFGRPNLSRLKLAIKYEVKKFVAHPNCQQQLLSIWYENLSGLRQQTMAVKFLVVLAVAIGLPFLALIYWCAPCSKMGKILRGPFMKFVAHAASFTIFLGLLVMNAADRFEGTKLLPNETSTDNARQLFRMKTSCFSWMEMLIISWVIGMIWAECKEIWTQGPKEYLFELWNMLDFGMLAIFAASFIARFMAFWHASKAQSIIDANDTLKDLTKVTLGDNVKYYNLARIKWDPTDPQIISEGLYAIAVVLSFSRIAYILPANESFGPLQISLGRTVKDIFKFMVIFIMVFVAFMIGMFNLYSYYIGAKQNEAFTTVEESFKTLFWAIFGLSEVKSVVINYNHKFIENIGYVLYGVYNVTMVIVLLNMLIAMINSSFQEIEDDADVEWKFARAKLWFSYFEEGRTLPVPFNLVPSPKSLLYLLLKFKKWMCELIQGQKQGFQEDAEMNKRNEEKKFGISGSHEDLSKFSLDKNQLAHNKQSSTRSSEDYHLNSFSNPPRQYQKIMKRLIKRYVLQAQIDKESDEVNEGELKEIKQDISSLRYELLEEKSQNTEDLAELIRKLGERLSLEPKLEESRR
TRPC4 agonist: activators of mouse TRPC4 channel. HEK293 TRPC4beta/mu-opioid, Fluo4 calcium fluorescence; hits give high values. 310,000 tested, 0.49% active. B-score at 10 µM. AID 2237. Q9QUQ5;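 active = B-score above 5 SD of library B-scores, and initial fluorescence ratio not above library mean plus 5 SD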;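 note: positive B-score marks a calcium rise read as TRPC4 activation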
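Assay system – TRPC4beta and mu-opioid receptor HEK293 stable cells · Measured by – Fluo4 fluorescence, kinetic · Schedule – dye loading 45 min room temperature, 110 s kinetic read · Read-out – B-scored integrated calcium fluorescence ratio · Controls – buffer and maximal DAMGO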
TRPC6 activator: activators of mouse TRPC6 channel; Q61143; HEK293-TRPC6 membrane potential dye fluorescence; hits give high values; B-score at 10 µM; 310,000 tested, 0.13% active;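 active = B-score of the integrated fluorescence ratio above library mean plus 3 SD, and starting fluorescence ratio within library mean plus 5 SD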;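 note: higher score means more depolarization so channel activation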
TRPC4 inh: TRPC4 (mouse) channel inhibition; 300,000 tested, 0.39% active; HEK293 TRPC4beta/mu-opioid, DAMGO-evoked Fluo4 calcium flux; hits give low values; B-score at 10 µM;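 active = B-score over 3 SD under the library average, no early fluorescence shift, positive overall ratio signal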
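Assay system: HEK293 cells with stable TRPC4beta plus mu-opioid receptor expression; Probe or stimulus: DAMGO in two steps, submaximal then maximal; Dosing: single-point compound dosing; Measured by: Fluo4 calcium-dye fluorescence, kinetic read; Read-out basis: B score from integrated Fluo4 fluorescence ratio.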
TRPC4 PAM: allosteric potentiators of mouse TRPC4 channel; 310,000 tested, 0.42% active; Q9QUQ5; B-score at 10 µM; HEK293 TRPC4beta/mu-opioid, DAMGO EC20, Fluo-4 Ca2+ flux; hits give high values;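 active = B-score of calcium response area above 5 SD of library B-scores, with initial fluorescence ratio within 5 SD of library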;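 note: B-score of integrated fluorescence ratio over time as area under calcium response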
The depositor's hits bear a star; i = inactive.

SMILES	TRPC6 inh	TRPC4 agonist	TRPC6 activator	TRPC4 inh	TRPC4 PAM
CC1(c2ccc(OC(F)F)cc2)NC(=O)N(CC(=O)Nc2ccccc2)C1=O (stereo unspecified)	i	68*	i	i	i
Cc1cccc(C(=O)NCCN(C)C)c1	i	73*	i	i	i
Cc1cccc(OCCC(=O)NCC(=O)Nc2cccc(C)c2C)c1	i	i	i	i	i
CCOc1cc(/C=C(\C#N)C(=O)Nc2cccc(C(=O)O)c2)cc(Br)c1OC(=O)c1ccc(OC)cc1	i	i	i	i	22*
CC(C)c1ccc(/C=C/C(=O)NC2CCCCC2)cc1	i	i	i	i	i
COc1ccc(/C=N/NC(=O)C2COc3ccccc3O2)cc1OC (stereo unspecified)	i	150*	i	i	i
Cc1c(NC(=O)C(C)OC(=O)[C@@H](NC(=O)c2ccccc2)C(C)C)c(=O)n(-c2ccccc2)n1C (stereo partly specified)	i	i	i	i	i
O=C(NC1CCCC1)c1cc2ccccc2o1	i	i	i	i	20*
CCn1c(N2CCN(S(=O)(=O)c3ccccc3C(F)(F)F)CC2)nc2ccccc21	i	119*	i	i	i
CCC(C)(C(=O)NC1CCCCC1)N(Cc1cccs1)C(=O)c1ccccn1 (stereo unspecified)	i	46*	i	-7*	i
CC(=O)Nc1ccc(S(=O)(=O)N2CCN(c3cc(C(F)(F)F)ccn3)CC2)cc1	i	i	i	i	i
CCOc1ccc2nc3c(cc2c1)CN(CCCO)C(=NCCOC)S3	i	i	i	i	i
CN(C)C(CNC(=O)CCS(=O)(=O)c1ccccc1)c1ccccc1 (stereo unspecified)	i	96*	i	i	i
Nn1cnc2cc3ccccc3cc2c1=O	i	i	i	i	i
COc1ccc(C)cc1S(=O)(=O)NC1CCCC1	i	i	i	i	i
c1ccc(Nc2nc(Nc3ccccc3)nc(N3CCNCC3)n2)cc1	i	146*	i	i	i
O=C(NCc1ccccc1)C1=C[C@H](c2ccc(C(F)(F)F)cc2)C[C@H](OCc2ccc(CO)cc2)O1	i	i	i	i	19*
CC(=O)N1CC(C)Oc2ccc(S(=O)(=O)Nc3ccc(Cl)cn3)cc21 (stereo unspecified)	i	i	i	i	i
CN(C)CCNC(=O)c1cc2sc3ccccc3c2s1	i	i	i	i	10*
N#CC1=C(N)C2=CCCC[C@H]2[C@H](c2cccc(F)c2)C1(C#N)C#N	i	i	i	i	34*
CC1CN(C(=S)Nc2ccc(SC(F)F)cc2)CC(C)O1 (stereo unspecified)	-6.55*	i	i	i	i
CCCOc1ccc(C(=O)NNC(=S)NC(=O)c2ccco2)cc1	i	217*	i	i	i
CCCC/C=C/C(NC(=O)c1ccc(-c2ccccc2)cc1)c1ccccc1 (stereo unspecified)	i	i	i	i	i
[O-][n+]1cccc2ncc3cscc3c21	i	i	i	i	i
Cc1ccc(OCc2cc(C(=O)N(C)CCc3nc4ccccc4[nH]3)no2)cc1C	i	i	i	-6*	i
SMILES	TRPC6 inh	TRPC4 agonist	TRPC6 activator	TRPC4 inh	TRPC4 PAM
COc1ccc2nc(NS(=O)(=O)c3ccc(NC(C)=O)cc3)sc2c1	i	122*	i	-7*	i
CN(C)C(CNC(=O)CCc1c[nH]c2ccccc12)c1ccccc1 (stereo unspecified)	i	138*	i	i	i
O=C(OC1CCN(c2ncc(C(F)(F)F)cc2Cl)CC1)c1ccccc1	i	i	i	i	i
CC1(c2ccc(Cl)cc2Cl)OCC(Cn2ccnc2)O1 (stereo unspecified)	i	105*	i	i	i
c1ccc(-c2cnc(SCCN3CCOCC3)n2CC2CCCO2)cc1 (stereo unspecified)	i	i	i	-5*	i
COc1cccc(/C=C/C(=O)NNC(=O)CCN2CCN(Cc3ccccc3)CC2)c1	i	48*	i	i	12*
Cc1ccc(NC(=O)CSc2ncnc3ccccc23)cc1S(=O)(=O)N1CCCCCC1	i	i	i	i	i
O=C(N/N=C/c1cccc(F)c1)NC1CCCCC1	i	i	i	i	12*
O=C(c1ccc2[nH]ccc2c1)N1CCCC(Nc2ccccc2)C1 (stereo unspecified)	i	i	i	i	i
Cc1ccc2cc(C=O)c(N3CCOCC3)nc2c1C	i	i	i	i	i
Cn1c(=O)c2c(nc(CN3CCc4ccccc4C3)n2Cc2cccc(Cl)c2)n(C)c1=O	i	i	i	i	73*
COc1cc(OC)c2c(-c3ccccc3)cc(=O)oc2c1C(CCN1CCN(c2ccccc2)CC1)c1ccc(N(C)C)cc1 (stereo unspecified)	i	i	i	i	i
Cc1cc(C)n(C(=O)/C(C#N)=N/Nc2cc(Cl)cc(Cl)c2)n1	-6.52*	i	i	i	i
CN(C)C(CNc1ncnc2sccc12)c1cccs1 (stereo unspecified)	i	70*	i	i	i
Cc1ccccc1-n1cc(CNC(=O)CCc2nnc(CCc3ccccc3)o2)cn1	i	i	i	i	i
O=C(COc1ccc(Cl)cc1)Nc1ccc(C(=O)O)cc1NC(=O)COc1ccc(Cl)cc1	i	i	i	-6*	i
Cc1ccc(C(=O)C2=C(O)C(=O)N(Cc3cccnc3)C2c2ccc(Br)cc2)o1 (stereo unspecified)	i	i	i	i	i
O=C(N/N=C/c1ccc([N+](=O)[O-])s1)c1ccccc1Br	i	i	i	i	i
Cc1ccc(C)c(OCCCCCn2ccnc2)c1	i	169*	i	i	i
CCCCN(CC)CCCNC(=O)c1cn(C)c2ccc(S(=O)(=O)N(C)C3CCCCC3)cc2c1=O	i	i	i	i	12*
CCOC(=O)C1=NN(C(=O)c2ccccc2)C(O)(c2ccc(C)cc2)C1 (stereo unspecified)	i	i	i	i	i
CN(C)C(CNC(=O)c1oc2ccccc2c1CSc1ncn[nH]1)c1ccco1 (stereo unspecified)	i	i	i	-7*	i
